Source: PubChem BioAssay (several laboratories)
This is a sample that favours compounds with a hit; in the whole collection about 1.9% have one here.
GRK2 aptamer HTS: blocks RNA aptamer binding to human GRK2 | P25098 | bead flow cytometry, FAM-aptamer displacement from GRK2 | inhibition of aptamer binding, % at 10 µM | 330,000 tested, 0.59% active;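 active = inhibition of aptamer binding above 40%, roughly 3 SD of noise, on plates passing a quality check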;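 note: median bead fluorescence of bound FAM aptamer so fluorescent compounds give negative values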
Rin1-Abl PPI inh: blocks binding of human Rin1 to Abl | 360,000 tested, 0.4% active | AID 588664 | inhibition, % at 7.35 µM | P00519+Q13671 | TR-FRET Rin1/Abl binding, biochemical; in the data active = inhibition above about 5%, passing the limit was not always enough
SR-BI DiI-HDL act: activators of SR-BI mediated HDL lipid uptake; CHO ldlA[mSR-BI] cells, DiI-HDL uptake fluorescence, 3 h; 100 = double the neutral-control signal; activation, % at 12.5 µM; 320,000 tested, 0.096% active;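 active = mean replicate activation of at least 60% and every replicate at or above 60%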;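 note: 0% = median plate neutral-control signal and 100% = twice that signal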
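System: LDL receptor-deficient CHO ldlA cells overexpressing murine SR-BI | Timing: 3 h uptake period with compound, 37 °C | Medium: HEPES-buffered (25 mM, pH 7.4) F12 plus 0.5% BSA | Dosing: Single-point compound dose | Signal: Bottom-read fluorescence, 550/595 nm | Read-out: Retained DiI signal reflecting DiI-HDL uptake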
SR-BI HDL uptake: blocks mouse SR-BI lipid uptake from DiI-HDL | ldlA[mSR-BI] CHO cells, DiI-HDL uptake fluorescence, 3 h | inhibition, % at 12.5 µM | 320,000 tested, 0.96% active;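 active = mean replicate inhibition of at least 70% and a set share of replicates each scoring 70 or more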;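 note: 0% = median of neutral control wells and 100% = median of positive control wells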
Target sequence (Q61009 whole entry, looked up): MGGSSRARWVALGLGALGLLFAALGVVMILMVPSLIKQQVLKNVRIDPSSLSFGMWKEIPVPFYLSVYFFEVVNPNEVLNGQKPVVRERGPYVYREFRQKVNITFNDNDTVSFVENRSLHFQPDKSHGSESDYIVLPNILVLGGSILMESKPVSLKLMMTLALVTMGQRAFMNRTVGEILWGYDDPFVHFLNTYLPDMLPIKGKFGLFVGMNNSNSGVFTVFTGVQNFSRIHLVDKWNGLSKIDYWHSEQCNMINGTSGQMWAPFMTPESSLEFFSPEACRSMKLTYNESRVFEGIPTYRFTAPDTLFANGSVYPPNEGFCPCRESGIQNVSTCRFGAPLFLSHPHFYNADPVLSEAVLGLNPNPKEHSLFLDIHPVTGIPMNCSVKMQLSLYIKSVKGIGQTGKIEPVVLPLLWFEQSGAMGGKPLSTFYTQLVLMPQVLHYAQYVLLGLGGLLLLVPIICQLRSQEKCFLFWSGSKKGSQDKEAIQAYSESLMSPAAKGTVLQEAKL
* hit, by the source's call; i = inactive; nt = no result given.

SMILES	GRK2 aptamer HTS	Rin1-Abl PPI inh	SR-BI DiI-HDL act	SR-BI HDL uptake
Cc1nnc(N2CCCC(C(=O)NCc3ccc(OC(C)C)cc3)C2)c2nn(-c3ccccc3)c(C)c12 (centres undefined)	0	32*	-31	31
O=C(O)CN1C(=O)CSc2ccccc21	1	3	-8	8
CCc1nc2ccc(C(=O)N(C)Cc3ccccc3)cn2c1N(C)Cc1ccc(OC)cc1	nt	-1	nt	nt
CCCCOc1ccc(-c2ncc(N)cn2)cc1	1	0	313*	-313
NC(=S)NN=C1C2CC3CC(C2)CC1C3	1	-5	-79	79*
Cc1cc(Oc2ccc(=O)n(C)n2)nc(Oc2ccc(=O)n(C)n2)n1	0	3	82*	-82
Cc1cc(C(O)c2ncc(-c3ccccc3F)[nH]2)ccc1F (centres undefined)	nt	-3	nt	nt
COc1ccc(CN(C)C(=O)[C@H]2O[C@@H](n3ccc(N)nc3=O)[C@H](O)[C@@H]2O)cc1OC	nt	2	nt	nt
COCc1cccc(C2=CC(=O)C[C@H](c3ccc(F)cc3)C2)c1	0	2	-26	26
O=C(COC(=O)/C=C/c1ccco1)Nc1ncc(C(F)(F)F)cc1Cl	52*	1	6	-6
Cc1ccc(C(=O)N/N=C/c2c(O)ccc3ccccc23)cn1	3	0	-93	93*
CC1NC(=O)c2cccnc2-n2c1nc1cc(F)c(F)cc1c2=O (centres undefined)	nt	0	nt	nt
O=C(NNC(=O)c1cc(Cl)ccc1O)c1ccc(NS(=O)(=O)c2cccs2)cc1	2	0	-119	119*
Oc1c(Br)cc(Br)cc1/C=N/NC(=S)N[C@H]1CC2C=CC1C2 (some centres undefined)	1	3	-78	78*
O=C(N/N=C/c1cc2c3c(c1O)CCCN3CCC2)c1ccccc1O	nt	4	-140	140*
COc1ccc2c(c1OC)C(=O)OC2	0	0	-8	8
Cc1ccc(-c2c(C(=O)N/N=C/c3ccc4c(c3)OCO4)nnn2-c2nonc2N)cc1	0	-3	-76	76*
O=c1c(O[C@@H]2O[C@H](CO)C(O)C2O)c(-c2ccc(O)c(O)c2)oc2cc(O)cc(O)c12 (some centres undefined)	9	7	2	-2
Cc1ccc(C2(c3noc(CN(C)Cc4cnn(C)c4)n3)CCCC2)cc1	0	3	122*	-122
CC(=O)c1cccc(S(=O)(=O)N2CCC(C(=O)Nc3cccc(C(=O)NC4CC4)c3)CC2)c1	0	-3	-13	13
CCCCN(C(=O)c1cccc(S(=O)(=O)N(CC)c2ccccc2)c1)c1c(N)n(CCCC)c(=O)[nH]c1=O	nt	5	13	-13
Cc1oc(=O)cc(OCc2ccccc2)c1C	45*	-3	nt	nt
COc1ccc(NC(=O)COC(=O)c2cc3c(s2)CCC3)cc1	43*	2	14	-14
C[C@@H]1CN([C@@H](C)CO)C(=O)CCCn2nncc2CO[C@@H]1CN(C)S(=O)(=O)c1cccs1	nt	-1	nt	nt
COC(=O)c1cc(OC)c(OC)cc1NC(=O)CCN1C(=O)C2CCCCC2C1=O (centres undefined)	nt	-2	nt	nt
SMILES	GRK2 aptamer HTS	Rin1-Abl PPI inh	SR-BI DiI-HDL act	SR-BI HDL uptake
CC1(C(=O)NS(=O)(=O)C2CC2)CCN(C(=O)c2cccc(Cl)c2)C1 (centres undefined)	nt	-3	nt	nt
CC(=O)CC(=O)NC1CCc2ccccc21 (centres undefined)	nt	2	5	-5
C=CCC[C@H](Cc1ccc(F)cc1)C(=O)OC[C@@H](NC(=O)[C@@H](CC=C)CC(=O)N[C@@H](CO)Cc1ccccc1)C(C)(C)C	49*	1	-32	32
COc1ccc(NC(=O)c2cccnn2)cc1	13	1	0	0
COc1ccc(-c2nc(NC(=O)c3ccccc3)sc2-c2ccc([N+](=O)[O-])cc2)cc1	11	0	-79	79*
COc1ccc(-c2nc3ccc(Cl)cn3c2Cc2cccc(F)c2)cc1OC	nt	1	nt	nt
CC1CN(C2CCN(S(=O)(=O)c3ccccc3)CC2)CC(C)O1 (centres undefined)	0	0	289*	-289
COc1ccccc1NC(=O)C1CCN(S(=O)(=O)c2ccc3c(c2)NC(=O)C(C)S3)CC1 (centres undefined)	3	-7	-32	32
Cc1ccc(-c2nc(N/N=C/c3ccccc3[N+](=O)[O-])c3ccccc3n2)cc1	0	3	-87	87*
Cc1oc(-c2cccc(Cl)c2)nc1CSc1nc2c(c(=O)[nH]1)CCC2	1	2	17	-17
O=C(CC1C[C@H](C(=O)N2CCOCC2)[C@@]2(CCC3CCCC3)c3[nH]c4ccccc4c3CCN2C1=O)NCC12CC3CC(CC(C3)C1)C2 (some centres undefined)	6	-3	nt	nt
COc1ccccc1CNC(=O)COc1ccc(C)cc1	1	-2	718*	i
CC(C)N(C(=O)[C@H]1CC(CC(=O)NC(C)(C)C)C(=O)N2CCc3c([nH]c4ccccc34)[C@]12C)C(C)C (some centres undefined)	11	3	13	-13
COC(=O)C1=C[C@@H](C(=O)OC)[C@@H]2C3=C(C(=O)[C@@]2(C)NC(=O)c2ccccc2)[C@H](c2ccccc2)[C@@H]2C(=O)NC(=O)[C@@H]2[C@@H]3C1	nt	2	-10	10
O=[N+]([O-])c1cccc(-c2cc(-c3cc(Br)ccc3O)[nH]n2)c1	1	2	-86	86*
CCCCNc1c(-c2ccc(-c3ccc(OC)cc3)c(OC)c2)nc2ccccn12	0	3	-87	87*
CCOc1cc(NC(=O)C2CC2)c(OCC)cc1NC(=O)c1ccccc1OCC	2	0	-72	72*
CCc1nc2ccc(C(=O)NCc3cccs3)cn2c1N(CC)Cc1cccc(Br)c1	nt	-2	nt	nt
CCOc1cc(-c2nc(-c3ccccc3OC)no2)cc(OCC)c1OCC	2	1	-80	80*
Cn1cc([N+](=O)[O-])c(C(=O)NC2CCCCCCC2)n1	0	3	14	-14
Cc1onc(-c2ccccc2)c1C(=O)Nc1sc2c(c1C#N)CCC(C)C2 (centres undefined)	0	-3	-72	72*
COc1ccc(C2=Cc3ccc(OC(C)=O)cc3OC2)cc1	nt	0	-27	27
COC(=O)c1cc(NC(=O)c2cc(-c3ccc(C(F)(F)F)cc3)oc2C(F)(F)F)ccc1N1CCOCC1	0	0	-81	81*
COc1ccccc1Nc1nc(-c2ccc3c(c2)NC(=O)CO3)cs1	3	-2	-78	78*
Cc1ccc(CNC(=O)CC[C@H]2O[C@@H](n3cc(C)c(=O)[nH]c3=O)C[C@@H]2O)o1	nt	4	nt	nt
SMILES	GRK2 aptamer HTS	Rin1-Abl PPI inh	SR-BI DiI-HDL act	SR-BI HDL uptake
Cn1cccc1/C=C(\C#N)C(N)=S	5	-7	19	-19
O=C(COC(=O)/C=C/c1cccc(F)c1)NCc1ccc2c(c1)OCO2	nt	-1	nt	nt
Nc1ccc2c(c1)[nH]c(=O)c1cc(N)ccc12	nt	-8	nt	nt
Cc1nc2c(-c3ccc(F)cc3)c(C)nn2c(C)c1CCC(=O)Nc1ccc(F)cc1F	0	3	-75	75*
CC(=O)N(C)C1=C(O)c2ccccc2C(=O)C1=O	2	2	4	-4
CCCS(=O)(=O)NC(=O)C1(C)CCCN(C(=O)c2ccc3c(c2)OCO3)C1 (centres undefined)	nt	0	nt	nt
